Experimental data published in ChEMBL document CHEMBL1140516, “Dual-acting agents that possess reversing resistance and anticancer activities: Design, synthesis, MES-SA/Dx5 cell assay, and SAR of Benzyl 1,2,3,5,11,11a-hexahydro-3,3-dimethyl-1-oxo-6H-imidazo[3',4':1,2]pyridin[3,4-b]indol-2-substitutedacetates” (Bioorg Med Chem, 2007).

Experiment: Growth inhibition of doxorubicin-resistant human MES-SA/Dx5 cells at 1.0 uM after 48 hrs by MTT assay
Type: functional
Details: MES-SA/Dx5, 48 h
Outline: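 Exponential-phase MES-SA/Dx5 cells were seeded at 1×10^5/mL in McCoy's 5A with 10% FCS and penicillin/streptomycin on poly-L-lysine-coated wells and preincubated 4 h at 37 °C under 5% CO2. Compound was added in medium as a 1 µmol/L solution and cells were grown 48 h. In the MTT read-out, DMSO-dissolved formazan absorbance was measured. Inhibition% = 1 − (drug−blank)/(control−blank), with untreated cells as control and a cell-free blank.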
For `CC1(C)N2Cc3[nH]c4ccccc4c3C[C@H]2C(=O)N1[C@@H](COCc1ccccc1)C(=O)OCc1ccccc1`, the inhibition at 1 µM was 0%.
Compound `CC1(C)N2Cc3[nH]c4ccccc4c3C[C@H]2C(=O)N1[C@@H](Cc1ccc(O)cc1)C(=O)OCc1ccccc1` has an inhibition at 1 µM of 0%.
Work on `CCC(C)[C@@H](C(=O)OCc1ccccc1)N1C(=O)[C@@H]2Cc3c([nH]c4ccccc34)CN2C1(C)C` (stereo partly specified) yielded an inhibition at 1 µM of 0%.
Work on `CC1(C)N2Cc3[nH]c4ccccc4c3C[C@H]2C(=O)N1[C@@H](CCCCNC(=O)OCc1ccccc1)C(=O)OCc1ccccc1` yielded an inhibition at 1 µM of 0%.
`CC1(C)N2Cc3[nH]c4ccccc4c3C[C@H]2C(=O)N1[C@@H](CCC(N)=O)C(=O)OCc1ccccc1` gave an inhibition at 1 µM of 0%.
For `C[C@@H](C(=O)OCc1ccccc1)N1C(=O)[C@@H]2Cc3c([nH]c4ccccc34)CN2C1(C)C`, the inhibition at 1 µM was 0%.
`CC1(C)N2Cc3[nH]c4ccccc4c3C[C@H]2C(=O)N1[C@@H](CC(=O)OCc1ccccc1)C(=O)OCc1ccccc1` showed an inhibition at 1 µM of 31.2%.
`CC(C)C[C@@H](C(=O)OCc1ccccc1)N1C(=O)[C@@H]2Cc3c([nH]c4ccccc34)CN2C1(C)C` gave an inhibition at 1 µM of 38.9%.
Compound `CC1(C)N(CC(=O)OCc2ccccc2)C(=O)[C@@H]2Cc3c([nH]c4ccccc34)CN21` has an inhibition at 1 µM of 0%.
Compound `CC(C)[C@@H](C(=O)OCc1ccccc1)N1C(=O)[C@@H]2Cc3c([nH]c4ccccc34)CN2C1(C)C` has an inhibition at 1 µM of 0%.
`CC1(C)N2Cc3[nH]c4ccccc4c3C[C@H]2C(=O)N1[C@@H](Cc1ccccc1)C(=O)OCc1ccccc1` gave an inhibition at 1 µM of 31.2%.
`CC1(C)N2Cc3[nH]c4ccccc4c3C[C@H]2C(=O)N1[C@@H](CC(N)=O)C(=O)OCc1ccccc1` gave an inhibition at 1 µM of 0%.
`CC1(C)N2Cc3[nH]c4ccccc4c3C[C@H]2C(=O)N1[C@@H](CCC(=O)OCc1ccccc1)C(=O)OCc1ccccc1` gave an inhibition at 1 µM of 13.4%.
For `CC1(C)N2Cc3[nH]c4ccccc4c3C[C@H]2C(=O)N1[C@@H](Cc1c[nH]c2ccccc12)C(=O)OCc1ccccc1`, the inhibition at 1 µM was 0%.

Experiment: Growth inhibition of doxorubicin-resistant human MES-SA/Dx5 cells after 48 hrs by MTT assay
Type: functional, cell-based
Details: MES-SA/Dx5, 48 h
Outline: (§1)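 MES-SA or MES-SA/Dx5 cells in exponential growth were seeded at 1×10^5/mL in McCoy's 5A with 10% FCS, penicillin and streptomycin on poly-L-lysine-coated plates and held 4 h at 37 °C, 5% CO2. Doxorubicin was then added at final 0.04–10.00 µM (serial halving) for 48 h. Read-out was MTT, with dried formazan dissolved in DMSO and absorbance read. Survival% = (treated−blank)/(control−blank), and IC50 was taken from the survival–concentration plot.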
For `COc1cccc2c1C(=O)c1c(O)c3c(c(O)c1C2=O)C[C@@](O)(C(=O)CO)C[C@@H]3O[C@H]1C[C@H](N)[C@H](O)[C@H](C)O1` [DOXORUBICIN], the IC50 was 1550 nM.

Experiment: Growth inhibition of doxorubicin-sensitive human MES-SA cells after 48 hrs by MTT assay
Type: functional, cell-based
Details: not given
Outline: as §1
`COc1cccc2c1C(=O)c1c(O)c3c(c(O)c1C2=O)C[C@@](O)(C(=O)CO)C[C@@H]3O[C@H]1C[C@H](N)[C@H](O)[C@H](C)O1` [DOXORUBICIN] gave an IC50 of 347 nM.
